pIC50, pKi: −log10 of the molar value.

One may read the IC50 as the point on the concentration scale where inhibition reaches its midpoint. High values mean weaker potency in that assay, low ones greater potency in that assay. For orientation: pIC50 means the IC50 on a negative log10 scale, so that one unit is a factor of ten. A low value points to a high IC50. In general, pKi refers to the negative decadic logarithm of the Ki, by convention in mol/L. The low end stands for a large Ki, the high end for a small Ki. Usually inhibition stands for the share of the control response that was lost under treatment. Read a high inhibition as a strong effect.

The first experiment addresses Trypsin (Homo sapiens, UniProt P07477+P07478+P35030). The experiment can be described thus: Inhibition of trypsin. The experiment is classed as protein assay. A digest of the protocol:
(§1)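 HPLC-based activity assay with substrate S0120 at 400 µM. Enzyme levels: papain 4.5 µM, chymotrypsin 0.45 µM, trypsin 0.23 µM. IC50 determined from HPLC measurements.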
Molecule `NC(=O)c1ccc2c(c1)C(=O)C(=O)N2Cc1ccc2ccccc2c1` displayed an IC50 of 352 µM.

Another experiment has as its target T1, Human rhinovirus A protease (Human rhinovirus sp., UniProt Q4U254).
T1 sequence (Q4U254 whole entry): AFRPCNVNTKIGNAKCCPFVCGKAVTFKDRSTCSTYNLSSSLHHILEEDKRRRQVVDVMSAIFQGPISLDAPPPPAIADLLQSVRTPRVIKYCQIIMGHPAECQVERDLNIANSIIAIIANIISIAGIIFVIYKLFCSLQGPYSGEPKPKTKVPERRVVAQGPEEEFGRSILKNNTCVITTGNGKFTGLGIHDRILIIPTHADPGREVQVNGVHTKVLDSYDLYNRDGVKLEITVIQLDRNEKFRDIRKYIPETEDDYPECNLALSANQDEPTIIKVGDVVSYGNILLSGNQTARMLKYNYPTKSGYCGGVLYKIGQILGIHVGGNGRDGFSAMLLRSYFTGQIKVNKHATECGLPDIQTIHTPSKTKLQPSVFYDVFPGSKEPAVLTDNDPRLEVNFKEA
The experiment can be described thus: Inhibition of human rhinovirus 14 3C protease. The arrangement: species or system rhinovirus B14.
On to `NC(=O)c1ccc2c(c1)C(=O)C(=O)N2Cc1ccc2ccccc2c1`, for which the pIC50 was 8.40.

A further experiment deals with Chymotrypsinogen B (Homo sapiens, UniProt P17538). The experiment can be described thus: Inhibition of chymotrypsin. A digest of the protocol: as §1
Chymotrypsinogen B, sequence (P17538 34-164 limits assumed, other chains not shown): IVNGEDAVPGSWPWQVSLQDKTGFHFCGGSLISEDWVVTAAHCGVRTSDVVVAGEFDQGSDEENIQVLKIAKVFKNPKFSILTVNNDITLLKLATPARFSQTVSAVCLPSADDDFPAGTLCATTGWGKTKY
Chymotrypsinogen B, sequence (P17538 167-263 limits assumed, other chains not shown): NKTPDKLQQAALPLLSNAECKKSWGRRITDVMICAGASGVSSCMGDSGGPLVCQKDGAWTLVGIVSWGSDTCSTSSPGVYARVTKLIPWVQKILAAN
Molecule `NC(=O)c1ccc2c(c1)C(=O)C(=O)N2Cc1ccc2ccccc2c1` had a pIC50 of 4.47.

The target of another experiment is Replicase polyprotein 1a (Severe acute respiratory syndrome-related coronavirus, UniProt P0C6U8). Nature of the experiment: Inhibition of SARS CoV 3C-like protease.
On to `O=C1C(=O)N(Cc2ccccc2)c2ccc(I)cc21`, for which the pIC50 was 4.30 and the pKi is 4.30. Take `CN1C(=O)C(=O)c2cc(C(N)=O)ccc21`: the pIC50 is 4.15 and the pKi is 4.15.

`NC(=O)c1ccc2c(c1)C(=O)C(=O)N2Cc1ccccc1` gave a pIC50 of 4.90.

The next experiment deals with Replicase polyprotein 1a (Severe acute respiratory syndrome-related coronavirus) (UniProt P0C6U8). Nature of the experiment: Inhibition of SARS CoV 3C-like protease at 100 uM.
`O=C(O)c1ccc2c(c1)C(=O)C(=O)N2Cc1ccccc1` came in with an inhibition below 25%. The same measure, in the same setting: next, `O=C1Nc2ccc(C(=O)O)cc2C1=O`: below 25%; `CN1C(=O)C(=O)c2cc(I)ccc21`: below 25%. `CCCCN1C(=O)C(=O)c2cc(C(=O)OC)ccc21` displayed an inhibition below 25%.

`CN1C(=O)C(=O)c2cc(C(=O)O)ccc21` displayed an inhibition below 25%. In turn, `COC(=O)c1ccc2c(c1)C(=O)C(=O)N2Cc1ccccc1` returned an inhibition below 25%.

`O=C(O)c1ccc2c(c1)C(=O)C(=O)N2Cc1ccc2ccccc2c1` came in with an inhibition of 46%.

The molecule `O=C1Nc2ccc(I)cc2C1=O` registered an inhibition below 25%. `CCCN1C(=O)C(=O)c2cc(C(=O)OC)ccc21` had an inhibition below 25%. Turning to `COC(=O)c1ccc2c(c1)C(=O)C(=O)N2Cc1ccc2ccccc2c1`, the inhibition is below 25%. Same read-out and setting: the value for `NC(=O)c1ccc2c(c1)C(=O)C(=O)N2` was below 25%. `CCCN1C(=O)C(=O)c2cc(C(=O)O)ccc21` registered an inhibition below 25%. With `COC(=O)c1ccc2c(c1)C(=O)C(=O)N2C`, the inhibition is below 25%.

As to `CCCN1C(=O)C(=O)c2cc(I)ccc21`, the inhibition is 25%.

With `CCCCN1C(=O)C(=O)c2cc(C(=O)O)ccc21`, the inhibition is below 25%.

The target in another experiment is T2, Papain (Carica papaya, UniProt P00784).
T2 sequence (P00784 whole entry): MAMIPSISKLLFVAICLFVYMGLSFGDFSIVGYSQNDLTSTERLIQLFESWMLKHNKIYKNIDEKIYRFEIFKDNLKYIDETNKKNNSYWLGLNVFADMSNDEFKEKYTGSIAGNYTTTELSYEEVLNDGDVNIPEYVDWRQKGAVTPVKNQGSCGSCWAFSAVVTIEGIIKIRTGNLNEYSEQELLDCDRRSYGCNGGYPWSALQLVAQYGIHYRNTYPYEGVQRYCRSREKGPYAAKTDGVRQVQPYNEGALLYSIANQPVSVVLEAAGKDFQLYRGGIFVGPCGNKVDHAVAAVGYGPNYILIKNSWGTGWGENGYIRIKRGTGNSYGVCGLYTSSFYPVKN
Nature of the experiment: Inhibition of papain. Put shortly: as §1
Turning to `NC(=O)c1ccc2c(c1)C(=O)C(=O)N2Cc1ccc2ccccc2c1`, the pIC50 is 4.96.
